Measured values from different studies.
Lines come from different studies, so protocols differ. Values after ≈ are worked out from the molar mass of the structure shown.

Compound | tested on | test | test system | setting | measurement | value
NS(=O)(=O)c1cc(C(=O)O)c(NCc2ccco2)cc1Cl | human PBMC | cell migration | – | 10 µM | inhibition | 89%
CCCCCCC/C=C/C(=O)N1C(=O)/C(=C(\O)c2ccc(OCOCCOC)cc2)C(=O)C1CC(C)C (stereo not drawn) | Burkholderia cepacia | microbial growth | ATCC25416 | – | MIC | > 200 µg/mL
O=C(Oc1ccc(I)cc1)[c-]1cccc1.[Fe+2].c1cc[cH-]c1 | MCF-10A | cell growth or viability, MTT | – | 72 h | IC50 | 7 µM
COc1cc2c3c(n(CCCNCCO)c(=O)c2cc1OC)-c1cc2c(cc1C3=O)OCO2 | SN12C | cell growth or viability | – | – | GI50 | < 0.01 µM
OCCOCCN1CCN(C(c2ccccc2)c2ccc(Cl)cc2)CC1 (stereo not drawn) | human PBMC | cell migration | – | 10 µM | inhibition | 7%
CN[C@@H]1[C@H](O)[C@H](NC)[C@H]2O[C@@]3(O)C(=O)C[C@@H](C)O[C@H]3O[C@@H]2[C@H]1O | Burkholderia cepacia | microbial growth, broth dilution | ATCC25416 | – | MIC | 50 µg/mL (≈ 150 µM)
CCCCCCC/C=C/C(=O)N1C(=O)/C(=C(\O)CCCC)C(=O)C1CC(C)C (stereo not drawn) | Burkholderia cepacia | microbial growth | ATCC25416 | – | MIC | > 200 µg/mL
O=C(N/N=C1\C(=O)N(Cc2ccccc2)c2ccc(Cl)cc21)c1cc2ccccc2[nH]1 | MCF-10A | cell growth or viability | – | 72 h | IC50 | 2 µM
CCCCCCC/C=C/C(=O)N1C(=O)/C(=C(/C)O)C(=O)C1Cc1ccc(O)cc1 (stereo not drawn) | Burkholderia cepacia | microbial growth | ATCC25416 | – | MIC | > 200 µg/mL
CCCCCCCCCCCCCCCC(=O)N(C)[C@H](CO)C(=O)N[C@H](C)C(=O)NCC(=O)N(C)[C@@H]1C(=O)N[C@@H](C)C(=O)N[C@H](C(=O)O)Cc2ccc(O)c(c2)-c2cc1ccc2O | Latilactobacillus sakei | microbial growth | – | – | MIC | > 128 µg/mL
C=C(CCC=C(C)C)[C@H]1CC[C@H]2[C@@H]3CCC4=CC(=O)CC[C@]4(C)[C@H]3CC[C@@]12C | Leishmania mexicana | parasite growth | – | 48 h, promastigote | IC50 | 30 µM
CCCCCCCCCOc1ccc2[nH]cc(CCN)c2c1 | CAL-27 | cell growth or viability | – | 72 h | IC50 | 4.11 µM
